Among the data in ChEMBL document CHEMBL4038311, “An Ursolic Acid Derived Small Molecule Triggers Cancer Cell Death through Hyperstimulation of Macropinocytosis” (J Med Chem, 2017) are viability, IC50 and Activity values, retold here.

The IC50 is the concentration that inhibits the measured activity by half.

Activity calls are given as the source filed them. No cut-off for these calls is given here.

Data set [1] relates to HT-1080. Briefly: Anticancer activity against human HT1080 cells assessed as cell viability at 20 uM after 48 hrs by CCK8 assay relative to control. To be noted: HT-1080, 48 h, read-out: Activity. In kind it is functional. The method in brief:
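Cells (5000/well, pre-incubated overnight) exposed to 20 µM for 48 h. CCK-8 absorbance read at 450 nm. Viability given as percent of vehicle (DMSO) control, mean ± SD. Six parallel wells per condition, at least three independent repeats.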
(Tetrazolium dyes change colour on reduction, which living cells bring about.)

Data set [2] concerns HeLa. Briefly: Anticancer activity against human HeLa cells assessed as cell viability after 48 hrs by CCK8 assay. The format is functional, cell-based. The method in brief:
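Seeded at 1000 cells/well in DMEM with 10% FBS at 37 °C, 5% CO2, overnight pre-incubation. Serial dilutions from a 100 mM DMSO stock gave final 0–50 µM, with 48 h exposure. CCK-8 read at 450 nm. IC50 fitted against DMSO control, given with s.d., n = 3 independent experiments.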

Data set [3] relates to HT-1080. Put plainly: Anticancer activity against human HT1080 cells assessed as vacuole formation at 20 uM after 24 hrs by phase contrast microscopic analysis. The format is functional, cell-based.
Another data set has as its system MCF7. Put plainly: Anticancer activity against human MCF7 cells assessed as vacuole formation at 20 uM after 24 hrs by phase contrast microscopic analysis. In kind it is functional, cell-based.
The nature of data set [4]: Cytotoxicity against mouse C2C12 cells assessed as cell viability at 20 uM after 24 to 48 hrs by CCK8 assay relative to control. In kind it is cell-based. To be noted: read-out: Activity. The method, boiled down: (§1)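 C2C12 or HDF cells, seeded at 5000/well, given 20 µM or 0.1% DMSO for 24 h or 48 h. CCK-8 absorbance read at 450 nm, relative to DMSO control. Six parallel wells, at least three independent repeats.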

The nature of data set [5]: Cytotoxicity against HDF assessed as cell viability at 20 uM after 24 to 48 hrs by CCK8 assay relative to control. The format is cell-based. The conditions noted are these: human, HDF cells; read-out: Activity. The method, boiled down:
as §1

A short description of data set [6]: Cytotoxicity against HDF assessed as vacuole formation at 20 uM after 24 hrs by phase contrast microscopic analysis relative to control. The format is cell-based. The conditions noted are these: human. The method in brief:
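C2C12 or HDF cells given 20 µM or 0.1% DMSO for 24 h, then imaged live by phase-contrast microscopy.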

Data set [7] has as its system HeLa. Put plainly: Anticancer activity against human HeLa cells assessed as reduction in colony formation after 48 hrs by Giemsa staining-based assay. The format is functional, cell-based. The method, boiled down: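 HeLa cells exposed 48 h to 15, 20 or 25 µM, then reseeded at 500 cells/well in six-well plates. After 15 days, colonies fixed in methanol, stained with Giemsa, photographed and counted.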

The subject of data set [8] is HeLa. Briefly: Anticancer activity against human HeLa cells assessed as cell viability at 20 uM after 24 to 72 hrs by CCK8 assay relative to control. The format is functional. To be noted: read-out: Activity. The method in brief: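 HeLa cells seeded at 5000/well and pre-incubated overnight, then exposed to 20 µM. CCK-8 absorbance at 450 nm read at 24, 48 and 72 h, relative to DMSO-treated control. Six wells per condition, experiments repeated at least three times.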

The test system of data set [9] is HeLa. Put plainly: Induction of apoptosis in human HeLa cells assessed as increase in cleaved caspase-3 levels at 20 to 30 uM after 24 hrs by Western blot analysis. The format is functional, cell-based. The method, boiled down:
(§2)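 HeLa given indicated concentrations. RIPA lysates, BCA-quantified, SDS-PAGE and PVDF transfer. Anti-caspase-3 or anti-PARP1 applied overnight at 4 °C after 1 h 5% milk block, secondary 2 h at RT. Infrared imaging, GAPDH as loading control.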

Data set [10] concerns HeLa. Put plainly: Induction of apoptosis in human HeLa cells assessed as increase in cleaved caspase-3 levels at 30 to 100 uM after 48 hrs by Western blot analysis. In kind it is functional, cell-based. The method, boiled down:
as §2
Background: In western blotting, separated proteins are transferred to a membrane and probed.

The test system of data set [11] is HeLa. Put plainly: Induction of apoptosis in human HeLa cells assessed as increase in cleaved PARP1 levels at 20 to 30 uM after 24 to 48 hrs by Western blot analysis. In kind it is functional, cell-based. The method, boiled down: as §2
Data set [12] concerns HeLa. Put plainly: Anticancer activity against human HeLa cells assessed as decrease in cell viability at 20 uM preincubated cells with Z-VAD-FMK for 1 hr followed by compound addition measured after 48 hrs by CCK8 assay. The format is functional, cell-based. The method in brief:
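HeLa cells pretreated 1 h with 50 µM z-VAD-FMK, then given the compound. Viability read after 48 h by CCK-8 (450 nm), with DMSO-treated wells as control.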

Data set [13] has as its system HeLa. Briefly: Anticancer activity against human HeLa cells assessed as vacuole formation at 20 uM preincubated cells with Z-VAD-FMK for 1 hr followed by compound addition measured after 24 hrs by phase contrast microscopic analysis. In kind it is functional, cell-based. The method, boiled down:
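HeLa pretreated 1 h with or without z-VAD-FMK, then given 20 µM or DMSO. Phase-contrast images taken at 24 h.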

For data set [14], the system named is HeLa. Put plainly: Induction of autophagy in human HeLa cells assessed as conversion of LC3-1 to LC3-2 at 15 to 25 uM after 24 hrs by Western blot analysis. The format is functional, cell-based. The method in brief: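 HeLa given indicated concentrations or 0.1% DMSO for 24 h. RIPA lysates, BCA-normalized, SDS-PAGE and PVDF transfer. Probed with anti-LC3 (overnight, 4 °C) after 5% milk block, infrared detection, GAPDH for normalization.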

For data set [15], the system named is HeLa. Put plainly: Anticancer activity against human HeLa cells assessed as vacuole formation preincubated cells with 3-MA followed by compound addition measured after 24 hrs by phase contrast microscopic analysis. In kind it is functional, cell-based. The method in brief: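 HeLa cells pretreated 1 h with or without 3-MA before compound or DMSO. Phase-contrast images obtained after 24 h.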

Data set [16] concerns HeLa. Briefly: Induction of macropinocytosis-like cytosolic vacuolization in human HeLa cells at 20 uM after 24 hrs by transmission electron microscopic analysis. In kind it is functional, cell-based. The method in brief: (§3)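 HeLa exposed to 20 µM for 24 h, then fixed, dehydrated and resin-embedded. Ultrathin sections on copper grids stained with uranyl acetate and lead citrate, then examined by TEM.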

The test system of data set [17] is HeLa. Briefly: Induction of autophagy in human HeLa cells assessed as cytosolic autophagosomes formation at 20 uM after 24 hrs by transmission electron microscopic analysis. The format is functional, cell-based. The method, boiled down: as §3
Data set [18] relates to HeLa. Put plainly: Induction of macropinocytosis in human HeLa cells assessed as lucifer yellow accumulation in phase-lucent vacuole at 20 uM after 24 hrs by confocal microscopic analysis. The format is functional, cell-based.
The subject of data set [19] is HeLa. Briefly: Induction of macropinocytosis in human HeLa cells assessed as formation of mitochondrial degradative compartments at 20 uM after 24 hrs by Mitotracker red staining-based confocal microscopic analysis. In kind it is functional, cell-based. The method, boiled down:
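HeLa given 20 µM for 24 h, then labelled live with 50 nM LysoTracker Red (30 min) or 200 nM MitoTracker Red CMXRos (1 h) in medium, after Lucifer yellow loading. Imaged live by confocal microscopy.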

The subject of data set [20] is HeLa. Briefly: Induction of methuosis in human HeLa cells assessed as increase in vacuole formation preincubated cells with actin inhibitor cytochalasin D for 1 hr followed by compound addition measured after 24 hrs by phase contrast microscopic analysis. In kind it is functional, cell-based. The method in brief: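 HeLa cells grown in DMEM with 10% FBS, 100 U/ml penicillin and 100 µg/ml streptomycin at 37 °C, 5% CO2 humidified air. The inhibitor was added before compound exposure. Vacuolization was judged in live cells by phase-contrast microscopy.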

The subject of data set [21] is HeLa. Put plainly: Induction of methuosis in human HeLa cells assessed as decrease in cell viability at 20 uM preincubated with macropinocytosis inhibitor EIPA for 30 mins followed by compound addition measured after 24 to 72 hrs by CCK8 assay. In kind it is functional, cell-based. The method in brief: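 HeLa pretreated 30 min with or without 50 µM EIPA, then given 20 µM or DMSO. CCK-8 viability read at the indicated times.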

Consider `C[C@H]1[C@H](C)CC[C@]2(C(=O)O)CC[C@]3(C)C(=CC[C@@H]4[C@@]5(C)Cc6cnn(-c7ccc(C#N)cc7)c6C(C)(C)[C@@H]5CC[C@]43C)[C@H]12`, for which the viability at 20 µM with HT-1080 [1] is 26.8%; in data set [4], 13%; in data set [5], 28%; in the data set with HeLa [8], 74.2%. For the same compound, the IC50 in the data set with HeLa [2] stood at 15.1 µM. In addition, the result in the data set on HT-1080 [3], in the data set on MCF7, with HeLa [9], with HeLa [10], in the data set on HeLa [11] and with HeLa [12] was Active. Further, the outcome in the data set on HeLa [13], in the data set on HeLa [14], with HeLa [15], in the data set on HeLa [16], with HeLa [18] and with HeLa [19] was Active. The Activity entry in [6] was “Toxic”; in the data set on HeLa [7], “Dose-dependent effect”. Moreover, the result in the data set on HeLa [17], in the data set on HeLa [20] and in the data set with HeLa [21] was inactive.
